Measurements as given in ChEMBL document CHEMBL1130354, “Bicyclo[2.2.1]heptane and 6,6-dimethylbicyclo[3.1.1]heptane derivatives: orally active, potent, and selective prostaglandin D2 receptor antagonists” (J Med Chem, 1997).

How the values were obtained:
[1] = biological target: Prostacyclin receptor (Homo sapiens, UniProt P43119); assay: Inhibition of cAMP formation by carbacyclin in Prostaglandin I2 receptor (IP) assay; type: functional
Method in brief: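 Platelets (human) preincubated 10 min at 37 °C with graded compound levels plus IBMX, then exposed 2 min to 0.1 μM carbacyclin; cAMP formation inhibition read out; IC50 is mean of two or three measurements.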

[2] = biological target: T1, Prostaglandin D2 receptor (Homo sapiens, UniProt Q13258); assay: Inhibition of cAMP formation evoked by the prostaglandin D2 receptor in human platelets; type: functional
T1 sequence (Q13258 whole entry): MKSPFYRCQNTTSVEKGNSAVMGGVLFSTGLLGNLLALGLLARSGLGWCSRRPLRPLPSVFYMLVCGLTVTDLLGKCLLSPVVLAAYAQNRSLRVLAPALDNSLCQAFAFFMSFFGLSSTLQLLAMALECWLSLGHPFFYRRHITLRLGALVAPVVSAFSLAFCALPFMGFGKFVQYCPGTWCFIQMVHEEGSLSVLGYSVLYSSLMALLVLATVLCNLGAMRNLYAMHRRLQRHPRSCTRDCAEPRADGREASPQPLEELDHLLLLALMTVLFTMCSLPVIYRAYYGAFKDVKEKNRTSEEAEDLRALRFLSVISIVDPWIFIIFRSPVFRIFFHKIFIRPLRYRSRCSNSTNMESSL
Method in brief: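 Human platelets preincubated 10 min at 37 °C with graded compound concentrations in presence of IBMX, then stimulated 2 min with 0.1 μM PGD2; inhibition of cAMP formation measured, IC50 derived.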

[3] = organism: Cavia porcellus; assay: Effect on antigen-induced increase in vascular permeability in conjunctiva of guinea pig which actively sensitized with ovalbumin; type: functional
Method in brief: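 Guinea pigs actively sensitized with ovalbumin, challenged conjunctivally with antigen; increase in conjunctival microvascular permeability measured; ED50 from dose–response data, n = 3–10 animals per point.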

[4] = organism: Cavia porcellus; assay: Effect on PGD2-induced increase in vascular permeability in conjunctiva of normal guinea pigs; type: functional
Method in brief: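 Normal guinea pigs; conjunctival microvascular permeability increase induced by topical 0.1% PGD2; dose producing 50% inhibition derived from dose–response data, n = 3–10 animals per point.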

[5] = biological target: T2, Thromboxane A2 receptor (Homo sapiens, UniProt P21731); assay: Inhibition of [3H]- (+)-S-145 specific binding to human platelet membranes in TXA2 receptor (TP) assay
T2 sequence (P21731 whole entry): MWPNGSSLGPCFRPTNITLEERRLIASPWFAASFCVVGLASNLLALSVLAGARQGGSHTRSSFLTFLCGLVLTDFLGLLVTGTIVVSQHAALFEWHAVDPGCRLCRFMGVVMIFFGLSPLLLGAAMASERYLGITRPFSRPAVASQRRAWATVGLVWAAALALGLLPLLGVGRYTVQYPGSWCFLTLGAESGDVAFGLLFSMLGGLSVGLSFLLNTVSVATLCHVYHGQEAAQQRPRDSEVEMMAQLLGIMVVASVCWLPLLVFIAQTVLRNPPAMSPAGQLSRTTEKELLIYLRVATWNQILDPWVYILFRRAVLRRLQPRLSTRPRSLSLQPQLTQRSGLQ
Method in brief: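 Membranes from human platelets incubated 60 min at room temperature with 2 nM [3H](+)-S-145 plus graded compound concentrations; specific binding inhibition gives IC50.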

[6] = system: Cavia porcellus; assay: Inhibition of increase in specific airway resistance by antigen inhalation in conscious guinea pigs (10 mg/kg); type: functional
Method in brief: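 Conscious guinea pigs given compound po 1 h before antigen inhalation; increase in specific airway resistance measured; percent inhibition as mean ± SEM, n = 4–11 animals/group; Student's t-test versus control.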

[7] = organism: Cavia porcellus; assay: Dose required to inhibit 50% of antigen-induced increase in intranasal pressure; type: functional; conditions: po
Method in brief: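 Oral dosing of actively sensitized guinea pigs 1 h before antigen challenge; rise in intranasal pressure recorded; dose giving 50% inhibition taken from dose–response data, n = 5–10 animals per point.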

[8] = system: Cavia porcellus; assay: Inhibition of antigen-induced increase in intranasal pressure in actively sensitized guinea pigs at 1 mg/kg (iv); type: functional
Method in brief: (§1)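 Actively sensitized guinea pigs; compound given iv 10 min before antigen challenge; antigen-induced rise in intranasal pressure measured, percent inhibition reported as mean ± SEM, n = 5–10/group; Student's t-test versus control.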

[9] = biological target: T1, Prostaglandin D2 receptor; assay: Inhibition of [3H]PGD-2 specific binding to Prostaglandin D2 receptor from human platelet membranes
Method in brief: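 Human platelet membranes incubated 60 min at 4 °C with 5 nM [3H]PGD2 and graded test compound concentrations; inhibition of specific binding measured, IC50 derived.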

[10] = system: Cavia porcellus; assay: Inhibition of antigen-induced increase in intranasal pressure in actively sensitized guinea pigs at 3 mg/kg (iv); type: functional; method in brief: as §1

Sequence of Prostacyclin receptor (P43119 whole entry): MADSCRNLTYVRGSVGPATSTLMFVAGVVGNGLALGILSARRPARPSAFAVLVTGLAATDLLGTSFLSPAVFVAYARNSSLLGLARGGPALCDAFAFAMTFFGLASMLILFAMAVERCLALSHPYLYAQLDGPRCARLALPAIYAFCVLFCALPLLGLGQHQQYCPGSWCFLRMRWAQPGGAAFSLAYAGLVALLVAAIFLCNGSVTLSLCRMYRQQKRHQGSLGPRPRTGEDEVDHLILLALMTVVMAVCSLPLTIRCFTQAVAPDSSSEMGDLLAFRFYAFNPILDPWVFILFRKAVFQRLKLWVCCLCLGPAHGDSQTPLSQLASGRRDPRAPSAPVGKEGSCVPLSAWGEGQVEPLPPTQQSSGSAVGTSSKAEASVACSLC

| IC50 [1] [µM] | IC50 [2] [µM] | IC50 [5] [µM] | IC50 [9] [µM] | SMILES | ED50 [3] [mg/kg] | ED50 [4] [mg/kg] | Inhibition [6] [%] | ED50 [7] [mg/kg] | inhibition in vivo at 1 mg/kg [8] [%] | inhibition in vivo at 3 mg/kg [10] [%] |
| --- | --- | --- | --- | --- | --- | --- | --- | --- | --- | --- |
| > 10 | 0.0018 | 0.43 |  | CC1(C)[C@H]2C[C@H](C/C=C\CCCC(=O)O)[C@@H](NC(=O)c3csc4ccc(F)cc34)[C@@H]1C2 | 8.9 | 3.5 | 69 | 1 |  |  |
| > 10 | 0.001 | 0.096 |  | CC1(C)[C@H]2C[C@H](C/C=C\CCCC(=O)O)[C@@H](NC(=O)c3csc4ccc(O)cc34)[C@@H]1C2 | 2 | 0.12 | 70 | 2.1 | 78 |  |
| > 10 | 0.064 | 3.1 | 0.032 | CC1(C)[C@H]2C[C@H](C/C=C\CCCC(=O)O)[C@@H](NC(=O)c3ccc[nH]3)[C@@H]1C2 |  |  |  |  |  |  |
| 1.4 | > 1 |  | 3 | O=C(O)CCC/C=C\C[C@@H]1[C@H]2CC[C@H](C2)[C@H]1NC(=O)c1ccc(/N=N/c2ccccc2)cc1 |  |  |  |  |  |  |
| 7.5 | 0.22 | 0.27 | 0.032 | CC1(C)[C@H]2C[C@H](C/C=C\CCCC(=O)O)[C@@H](NC(=O)c3ccc4oc5ccccc5c4c3)[C@@H]1C2 |  |  |  |  |  |  |
| > 10 | 0.0056 | 0.21 |  | CC1(C)[C@H]2C[C@H](C/C=C\CCCC(=O)O)[C@@H](NC(=O)c3cccc4ccsc34)[C@@H]1C2 |  |  |  |  |  |  |
| > 10 |  | 0.41 |  | CC1(C)[C@H]2C[C@H](C/C=C\CCCC(=O)O)[C@@H](NC(=O)c3csc4cc(O)ccc34)[C@@H]1C2 |  |  |  |  |  |  |
| 1.5 | 0.07 | 1.7 |  | O=C(O)CCC/C=C\C[C@@H]1[C@H]2CC[C@H](C2)[C@H]1NS(=O)(=O)c1ccc2oc3ccccc3c2c1 |  |  |  | 3.5 | 82 |  |
| 5.9 | 0.068 | > 10 | 0.027 | COc1cc2c(cc1S(=O)(=O)N[C@@H]1[C@@H]3CC[C@@H](C3)[C@H]1C/C=C\CCCC(=O)O)oc1ccccc12 | 6.6 | 1.6 |  | 2.2 | 80 |  |
| > 10 | 0.12 | 1.2 | 0.047 | O=C(O)CCC/C=C\C[C@@H]1[C@H]2CC[C@H](C2)[C@H]1NS(=O)(=O)c1ccc2cc(-c3ccccc3)[nH]c2c1 |  |  |  | 7.2 | 60 |  |
| > 10 |  | 0.38 |  | CC1(C)[C@H]2C[C@H](C/C=C\CCCC(=O)O)[C@@H](NC(=O)c3csc4ccccc34)[C@@H]1C2 |  |  |  |  |  |  |
| > 10 | 0.038 | 2.1 | 1.6 | CC1(C)[C@H]2C[C@H](C/C=C\CCCC(=O)O)[C@@H](NC(=O)c3ccsc3)[C@@H]1C2 | 9.5 | 3.5 | 15 | 5.1 | 77 |  |
| 4.5 | 0.25 |  | 1.1 | O=C(O)CCC/C=C\C[C@@H]1[C@H]2CC[C@H](C2)[C@H]1NS(=O)(=O)c1ccc2oc3cc([N+](=O)[O-])ccc3c2c1 |  |  |  |  |  |  |
| 3.4 | > 1 | 0.74 | 1.3 | CC1(C)[C@H]2C[C@H](C/C=C\CCCC(=O)O)[C@@H](NS(=O)(=O)c3ccc(/N=N/c4ccccc4)cc3)[C@@H]1C2 |  |  |  |  |  |  |
| 8.9 | 0.42 | 0.67 | 1.2 | O=C(O)CCC/C=C\C[C@@H]1[C@H]2CC[C@H](C2)[C@H]1NS(=O)(=O)c1ccc2ccccc2c1 |  |  |  |  | 54 |  |
| > 10 | 0.32 | 1.3 | 0.027 | O=C(O)CCC/C=C\C[C@@H]1[C@H]2CC[C@H](C2)[C@H]1NS(=O)(=O)c1ccc(/N=N/c2ccccc2)cc1 |  |  |  |  |  |  |
| 3.3 | > 1 | 0.00013 | 4.9 | O=C(O)CCC/C=C\C[C@H]1[C@@H]2CC[C@@H](C2)[C@@H]1NS(=O)(=O)c1ccc2ccccc2c1 |  |  |  |  | 6 |  |
| > 10 | 0.78 | 1.3 | 0.72 | O=C(O)CCC/C=C\C[C@@H]1[C@H]2CC[C@H](C2)[C@H]1NS(=O)(=O)c1ccc(Oc2ccccc2)cc1 |  |  |  |  | 25 |  |
| > 10 | 0.38 | 0.15 | 0.54 | CC1(C)[C@H]2C[C@H](C/C=C\CCCC(=O)O)[C@@H](NC(=O)c3ccc(/N=N/c4ccccc4)cc3)[C@@H]1C2 |  |  |  |  |  |  |
| > 10 | 0.36 | 0.81 | 5.2 | CC1(C)[C@H]2C[C@H](C/C=C\CCCC(=O)O)[C@@H](NC(=O)c3ccccc3)[C@@H]1C2 |  |  |  |  |  |  |
| 5 | 0.45 | 1.1 | 0.6 | O=C(O)CCC/C=C\C[C@@H]1[C@H]2CC[C@H](C2)[C@H]1NS(=O)(=O)c1ccc(-c2ccccc2)cc1 |  |  |  |  |  | 39 |
| > 10 | 0.25 | 0.28 | 0.0086 | O=C(O)CCC/C=C\C[C@@H]1[C@H]2CC[C@H](C2)[C@H]1NS(=O)(=O)c1ccc(C#Cc2ccccc2)cc1 |  |  |  |  | 25 |  |
| > 10 | > 1 | 0.24 | 0.78 | CC1(C)[C@H]2C[C@H](C/C=C\CCCC(=O)O)[C@@H](NS(=O)(=O)c3ccc4oc5ccccc5c4c3)[C@@H]1C2 |  |  |  |  |  |  |
